Series [1] in a line: Toxicity in human HeLa cells assessed as cell cycle arrest at G2M phase by flow cytometry based phenotypic drug discovery based assay. A general note: In flow cytometry, cells or beads pass a laser one at a time.
Series [2] in a line: Inhibition of endothelial cord area formation in endothelial precursor cells by CD31 cord area detection based phenotypic drug discovery based assay. It is filed as functional. The gist of the method: (§1)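 384-well coculture of endothelial colony-forming cells (ECFC) with adipose-derived stromal cells (ADSC) at 37 °C, 5% CO2. Screening at 2 μM single point on CD31-positive cord area; actives retested in 10-point dose response, with CD31 cord area as cord formation read-out and total nuclei count as cytotoxicity read-out.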

Series [3] can be described thus: Inhibition of cell migration in endothelial precursor cells by Oris cell migration kit based phenotypic drug discovery based assay. It is filed as functional.
A short description of series [4]: Toxicity in endothelial precursor cells co-cultured with stromal precursor ADSC cells by total nuclei count detection based phenotypic drug discovery based assay. The gist of the method: as §1
Series [5] deals with U-87 MG. Description: In-vivo inhibition of angiogenesis in human U87MG cells xenografted in athymic nude Harlan mouse at 30 mg/kg, sc dosed twice daily for 3 days measured 3 days post dose by fluorescence microscopy. Type of series: functional, organism-based. Further details: dose 30 mg/kg. To be noted: U-87MG ATCC. The method in brief: (§2)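 U87MG glioblastoma cells mixed 1:1 with Matrigel, 5.0 × 10^6 cells injected subcutaneously into right rear flank of female athymic nude mice; grown to mean 250 mm3, randomized by tumor volume and body weight (10/group). Dosing twice daily for 3 days: sc in 100% peanut oil, or oral gavage in 10% acacia. Tumors excised, zinc-Tris fixed, paraffin sectioned at 4 μm.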
In general terms: Xenograft models place foreign cells or tissue in a host animal.

Series [6] addresses Gamma-secretase (Homo sapiens) (UniProt Q96BI3+Q9NZ42+Q8WW43+P49768+Q92542+P49810). Description: Inhibition of human gamma secretase-expressed in HEK293 co-expressing human Notch-1 cells assessed as effect on enzyme-mediated Notch-1 processing up to 5 uM. It is filed as cell-based. The method in brief: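 HEK293 cells expressing a human Notch-1 construct lacking the extracellular ligand-binding domain (analogous to constitutively active mouse NotchΔE); γ-secretase cleavage detected with a mouse monoclonal antibody to the γ-secretase neoepitope of human Notch-1; tested up to 5 μM.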

Another series has as its system HEK293. Description: Inhibition of ACC expressed in HEK293 cells assessed as effect on incorporation of [14C]acetate into triacylglycerol. It is filed as cell-based. Conditions: Homo sapiens. The gist of the method: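 HEK293 cells moved from growth medium (DMEM, 10% FBS) into Opti-MEM containing compound in 0.2% DMSO for 1 h, then labeled with 30 μM [14C]acetate for 4 h. Cells washed, dissolved in Triton X-100 (0.175%) with basic ethanol/isopropanol at room temperature; labeled triacylglycerol extracted into heptane and counted by liquid scintillation.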

The target in a further series is Gamma-secretase. Briefly: Inhibition of human gamma secretase expressed in HEK293 cells coexpressing human APP by soluble beta-APP detection based ELISA. It is filed as cell-based. The gist of the method: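 HEK293 cells expressing recombinant human APP; soluble APPsβ production measured by ELISA with a mouse monoclonal antibody to the β-secretase neoepitope of hAPP.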
For orientation: ELISA stands for enzyme-linked immunosorbent assay.

The target of a further series is Beta-secretase 1 (Homo sapiens, UniProt P56817). Briefly: Inhibition of human BACE1 using BACE1-IgG construct by labeled substrate hydrolysis detection assay. The method in brief: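 Soluble human BACE activity: purified BACE-IgG ectodomain construct hydrolyzing a labeled peptide substrate.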
The subject of series [7] is U-87 MG. Description: In-vivo inhibition of angiogenesis in human U87MG cells xenografted in athymic nude Harlan mouse at 10 mg/kg oral gavage dosed twice daily for 3 days measured 3 days post dose by fluorescence microscopy. It is filed as functional, organism-based. Also on record: dose 10 mg/kg. Conditions: U-87MG ATCC. The method in brief: as §2

Structures can show the parent of a compound that is named as a salt. Active and inactive are the calls of the source. No cut-off for these calls is given here.

Sequence of Beta-secretase 1 (P56817 whole entry, the tested form may be a part): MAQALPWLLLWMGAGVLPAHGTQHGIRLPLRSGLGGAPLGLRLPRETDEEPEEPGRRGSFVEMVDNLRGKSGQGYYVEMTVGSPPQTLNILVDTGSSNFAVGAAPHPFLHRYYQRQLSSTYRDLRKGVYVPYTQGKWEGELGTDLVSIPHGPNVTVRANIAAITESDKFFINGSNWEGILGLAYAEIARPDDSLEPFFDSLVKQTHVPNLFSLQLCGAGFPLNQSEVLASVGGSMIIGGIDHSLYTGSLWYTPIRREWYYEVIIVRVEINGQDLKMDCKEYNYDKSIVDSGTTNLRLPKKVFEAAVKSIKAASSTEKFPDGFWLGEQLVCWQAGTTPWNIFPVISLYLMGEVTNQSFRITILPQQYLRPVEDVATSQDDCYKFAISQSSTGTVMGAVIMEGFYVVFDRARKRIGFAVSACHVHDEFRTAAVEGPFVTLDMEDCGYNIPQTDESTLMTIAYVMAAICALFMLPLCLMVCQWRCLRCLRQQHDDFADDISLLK

Regarding `CNC(=O)c1cc(Oc2ccc(NC(=O)Nc3ccc(Cl)c(C(F)(F)F)c3)cc2)ccn1` [SORAFENIB TOSYLATE], the EC50 is greater than 10 µM in series [1] and 5.46 µM in series [4]. Moreover, the values for the IC50 in series [2] and in series [3] were 0.00421 µM and 16.7 µM, respectively.

Turning to `Cc1ccc(OCC(=O)N[C@H]2c3cc(NC(=O)[C@@H](C)Oc4ccc(C#N)cc4C)ccc3C[C@@H]2O)cc1` (mixture of isomers), the EC50 in [1] was greater than 10 µM; in series [2], 0.021 µM; in series [4], greater than 10 µM. Moreover, the inhibition entry in the series on U-87 MG [5] is “Active”. In [3], this compound came in with an IC50 greater than 40 µM. The inhibition result in [6] is “inactive”.

For the compound `CCNC(=O)Nc1sc2ccccc2c1C(=O)N1CCC2(CC1)CC(=O)c1cc(-c3nccs3)ccc1O2`, the half-maximal effective concentration (EC50) in series [1] was greater than 10 µM; in [2], 0.041 µM; in series [4], greater than 10 µM. Further, the inhibition result with HEK293 was “Active”. In series [3], this compound showed a half-maximal inhibitory concentration (IC50) of 13 µM.

Turning to `Cc1ccc(OCC(=O)N[C@@H]2c3cc(NC(=O)COc4ccc(C#N)cc4C)ccc3C[C@@H]2O)cc1`, the IC50 was greater than 5 µM against Gamma-secretase, 9.1 µM in [2], 45.6 µM on Beta-secretase 1 and greater than 10 µM in series [4]. The inhibition result in series [6] is “inactive”.

Take `CCN(CC)CCNC(=O)c1c(C)[nH]c(/C=C2\C(=O)Nc3ccc(F)cc32)c1C` [SUNITINIB]: the EC50 in series [1] and in series [4] was greater than 10 µM throughout. Also, the inhibition result with U-87 MG [7] was “Active”. Moreover, the results for the IC50 in series [2] and in series [3] were 0.0096 µM and 13.6 µM, respectively.

On to `Cc1ccc(OCC(=O)N[C@@H]2c3cc(NC(=O)COc4ccc(C#N)cc4C)ccc3C[C@H]2O)cc1`, for which the IC50 against Gamma-secretase was greater than 5 µM; in series [2] it was 2.5 µM; against Beta-secretase 1, 13.6 µM; in series [4], greater than 10 µM. Also, the inhibition result in [6] is “inactive”.

In the case of `Cc1ccc(OCC(=O)N[C@H]2c3cc(NC(=O)COc4ccc(C#N)cc4C)ccc3C[C@@H]2O)cc1`, the IC50 against Gamma-secretase was greater than 5 µM; in series [2], 0.022 µM; against Beta-secretase 1, 0.142 µM; in series [4] it was greater than 10 µM. Also, the inhibition entry in [6] is “inactive”.

Consider `Cc1ccc(OCC(=O)N[C@H]2c3cc(NC(=O)COc4ccc(C#N)cc4C)ccc3C[C@H]2O)cc1`, for which the 50% inhibitory concentration (IC50) was greater than 5 µM on Gamma-secretase, 1.45 µM in [2], 4 µM against Beta-secretase 1 and greater than 10 µM in [4]. In addition, in series [6], the inhibition entry is “inactive”.

What is called EC50 is the concentration giving half of the maximal effect. By IC50 is commonly meant the point on the concentration scale where inhibition reaches its midpoint. Read a high IC50 as weaker potency in that assay.

(Values after ChEMBL document CHEMBL2057113, “Modern phenotypic drug discovery is a viable, neoclassic pharma strategy” (J Med Chem, 2012).)
